Measurements taken from article PMC12234697 (Scientific Reports, 2025).
Read-outs that look alike come from different tables or passages of the source.

What was measured:
[1] = tested on: HBV-expressing HepG2.2.15.7 cells; type: cell-based; conditions: Hepatitis B virus
Outline: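 HBV-producing HepG2.2.15.7 cells (derived from HepG2.2.15) were exposed to test compound at 0.1, 0.3, 1, 3, 10, 30 and 100 µM, […]. Enveloped Dane particles in the supernatant were captured by anti-HBs immunoprecipitation, and HBV DNA was then quantified by real-time PCR with S-gene primers/probe. Cell viability was read in parallel, n = 3. IC50 and CC50 were derived from dose curves.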

[2] = no reference given; cited from earlier work
[3] = Cell viability of HepG2.2.15.7 cells; type: cell-based; conditions: human
Outline: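 HepG2.2.15.7 cells (stable high-level HBV expression) seeded at 1.5 × 10^5 cells/well, grown overnight and PBS-washed. Fresh medium with compound (0.1, 0.3, 1, 3, 10, 30, 100 µM final; DMSO stocks) added for 48 h. Cell viability measured, n = 3; CC50 derived from the dose-response.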

precore mRNA and pgRNA = assay: Measurement of intracellular HBV RNA by real-time PCR; type: cell-based, hepatitis B virus; conditions: HepG2.2.15.7 cells; hit compound 16 10 µM, 38 and 39 30 µM; n = 3
Outline: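 Total RNA from treated HepG2.2.15.7 cells was TRIzol-extracted and reverse-transcribed with DNase treatment. SYBR Green real-time PCR used primers PCP/BC1 for precore mRNA and PGP/BC1 for precore mRNA plus pgRNA, normalised to GAPDH. n = 3; Mann-Whitney U test, p < 0.05.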

[4] = tested on: LHBs protein and HBc protein; assay: Western blot analysis of intracellular HBV proteins; type: cell-based, hepatitis B virus; conditions: HepG2.2.15.7 cells; hit compound 16 10 µM, 38 and 39 30 µM; n = 3
Outline: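 Treated HepG2.2.15.7 cells were lysed in RIPA buffer and soluble protein was run on SDS-PAGE, then transferred to PVDF. Blots were blocked, then given primary antibodies (including rabbit polyclonal anti-HBc; β-actin as loading control) at 4 °C overnight and secondaries 1 h at room temperature. ECL detection; bands quantified by densitometry, n = 3.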

C=C[C@H]1C[N@@]2CC[C@H]1C[C@@H]2[C@@H](O)c1ccnc2ccc(OC)cc12 [Compound 39, quinidine]
IC50 ([1]; HepG2.2.15.7, read-out: IC50 (HBV DNA after the immunoprecipitation)): 18.6 µM | IC50 ([1]; HepG2.2.15.7, read-out: IC50 against HBV expressed in µg/mL): 2.8 µg/mL | effective blood concentration for arrhythmia [2]: 2.3 to 5.0 µg/mL | CC50 at 48 h [3]: 131 µM | pgRNA level compared to a control (precore mRNA and pgRNA): no significant difference | precore mRNA level compared to a control (precore mRNA and pgRNA): no significant difference | HBc protein level (western blot) [4]: no significant differences | LHBs protein level (western blot) [4]: no significant differences
